Measured values as given in ChEMBL document CHEMBL1126147 (J Med Chem, 1992).
Active and inactive are the calls of the source. The calls are words filed in the database; no cut-off is given here.

Assays:
[1] = biological target: T1, Aldo-keto reductase family 1 member B1 (Homo sapiens, UniProt P15121); assay: In vitro inhibitory activity against aldose reductase isolated from human placenta
Rattus norvegicus [2] = assay: In vivo inhibition of sorbitol accumulation in the sciatic nerve in streptozotocin induced diabetic rat model at a concentration of 10 mg/kg; format: functional
How it was run: (§1)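 Rats (n = 4) were made diabetic with a single iv dose of streptozotocin (86 mg/kg). Compound was given by oral gavage at 4, 7 and 24 h. Animals were killed at 27 h and sciatic nerve sorbitol measured. Percent inhibition is relative to untreated diabetic rats (n = 4), with significance by Student's t test (p < 0.05).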

Rattus norvegicus [3] = assay: In vivo inhibition of sorbitol accumulation in the sciatic nerve in streptozotocin induced diabetic rat model at a concentration of 25 mg/kg; NS=not significant; format: functional, organism-based; set-up: dose 25 mg/kg; how it was run: as §1
Rattus norvegicus [4] = assay: In vivo inhibition of sorbitol accumulation in the sciatic nerve in streptozotocin induced diabetic rat model at a concentration of 25 mg/kg; format: functional; how it was run: as §1
Rattus norvegicus [5] = assay: In vivo inhibition of sorbitol accumulation in the sciatic nerve in streptozotocin induced diabetic rat model at a concentration of 10 mg/kg; NS=not significant; format: functional, organism-based; set-up: dose 10 mg/kg; how it was run: as §1
Rattus norvegicus [6] = assay: In vivo inhibition of sorbitol accumulation in the sciatic nerve in streptozotocin induced diabetic rat model at a concentration of 100 mg/kg; format: functional; how it was run: as §1
[7] = biological target: T1, Aldo-keto reductase family 1 member B1; assay: In vitro inhibitory activity against aldose reductase isolated from human placenta at 10e-5 M
How it was run: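 Aldose reductase purified from human placenta; DL-glyceraldehyde as substrate with NADPH as cofactor; enzyme inhibition measured in vitro.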

| Compound | IC50 [1] | other results |
| --- | --- | --- |
| O=C(O)Cc1nn(Cc2cc3cc(Br)ccc3s2)c(=O)c2ccccc12 | 1000 nM | – |
| O=C(O)Cc1nn(Cc2nc3cc(C(F)(F)F)ccc3s2)c(=O)c2ccccc12 [ZOPOLRESTAT] | – | inhibition in vivo at 10 mg/kg (Rattus norvegicus [2]): 80% |
| O=C(O)Cc1nn(Cc2cc3c(Cl)cccc3s2)c(=O)c2ccccc12 | 110 nM | – |
| O=C(O)Cc1nn(Cc2cn3ccc(Cl)cc3n2)c(=O)c2ccccc12 | 37 nM | – |
| O=C(O)Cc1nn(C/C(S)=N/c2cccc(C(F)(F)F)c2)c(=O)c2ccccc12 | 52 nM | – |
| O=C(O)Cc1nn(CC(=O)Nc2ccc(C(F)(F)F)cc2)c(=O)c2ccccc12 | 2100 nM | – |
| O=C(O)Cc1nn(Cc2cc3cc(Cl)ccc3o2)c(=O)c2ccccc12 | 150 nM | – |
| O=C(O)Cc1nn(Cc2nc(-c3ccc(Br)cc3)no2)c(=O)c2ccccc12 | 4600 nM | – |
| O=C(O)Cc1nn(CC(=O)Nc2ccccc2)c(=O)c2ccccc12 | 4900 nM | – |
| O=C(O)Cc1nn(Cc2cc3cccnc3s2)c(=O)c2ccccc12 | 420 nM | inhibition (Rattus norvegicus [3]): inactive |
| O=C(O)Cc1nn(CC(=O)Nc2cccc(C(F)(F)F)c2)c(=O)c2ccccc12 | 19 nM | – |
| O=C(O)Cc1nn(CC(=O)Nc2cc(C(F)(F)F)cc(C(F)(F)F)c2Br)c(=O)c2ccccc12 | 2200 nM | – |
| O=C(O)Cc1nn(Cc2cc3cc([N+](=O)[O-])ccc3s2)c(=O)c2ccccc12 | 2200 nM | inhibition (Rattus norvegicus [5]): inactive |
| O=C(O)Cc1nn(CC(=O)Nc2cc(C(F)(F)F)cc(C(F)(F)F)c2)c(=O)c2ccccc12 | 1100 nM | – |
| O=C(O)Cc1nn(CC(=O)Nc2cccc(F)c2)c(=O)c2ccccc12 | 22 nM | – |
| O=C(O)Cc1nn(CC(=O)Nc2ccccc2C(F)(F)F)c(=O)c2ccccc12 | 5900 nM | – |
| O=C(O)Cc1nn(Cc2nc3ccc(Br)cc3o2)c(=O)c2ccccc12 | 540 nM | – |

| Compound | IC50 [1] | other results |
| --- | --- | --- |
| O=C(O)Cc1nn(Cc2nc(-c3ccccc3)c(-c3ccccc3)o2)c(=O)c2ccccc12 | 4500 nM | – |
| O=C(O)Cc1nn(Cc2nc(-c3ccccn3)no2)c(=O)c2ccccc12 | 156 nM | inhibition (Rattus norvegicus [5]): inactive |
| O=C(O)Cc1nn(CC(=O)Nc2ccc(Cl)cc2)c(=O)c2ccccc12 | 440 nM | – |
| O=C(O)Cc1nn(CC(=O)Nc2cc(C(F)(F)F)ccc2O)c(=O)c2ccccc12 | 200 nM | – |
| O=C(O)Cc1nn(Cc2nc3cc(Br)ccc3o2)c(=O)c2ccccc12 | 27 nM | inhibition in vivo at 10 mg/kg (Rattus norvegicus [2]): 67% |
| O=C(O)Cc1nn(CC(=O)Nc2cc(F)cc(F)c2O)c(=O)c2ccccc12 | 170 nM | – |
| O=C(O)Cc1nn(Cc2nc3cc(Cl)cc(Cl)c3o2)c(=O)c2ccccc12 | 32 nM | inhibition in vivo at 10 mg/kg (Rattus norvegicus [2]): 63% |
| O=C(O)Cc1nn(Cc2nc3cc(-c4ccccc4)ccc3o2)c(=O)c2ccccc12 | 6100 nM | – |
| O=C(O)Cc1nn(CC(=O)Nc2cccc(Cl)c2)c(=O)c2ccccc12 | 13 nM | – |
| O=C(O)Cc1nn(Cc2nc3cc(F)cc(F)c3o2)c(=O)c2ccccc12 | 3.2 nM | inhibition in vivo at 10 mg/kg (Rattus norvegicus [2]): 78% |
| O=C(O)Cc1nn(Cc2nc3cc(Cl)ccc3o2)c(=O)c2ccccc12 | 78 nM | inhibition in vivo at 10 mg/kg (Rattus norvegicus [2]): 72% |
| COc1cc(NC(=O)Cn2nc(CC(=O)O)c3ccccc3c2=O)cc(OC)c1OC | – | inhibition [7]: 20% |
| O=C(O)Cc1nn(CC(=O)Nc2ccccc2Cl)c(=O)c2ccccc12 | 430 nM | – |
| O=C(O)Cc1nn(CC(=O)Nc2cc(C(F)(F)F)ccc2Br)c(=O)c2ccccc12 | 28 nM | – |
| O=C(O)Cc1nn(C/C(S)=N/c2cccc(Cl)c2)c(=O)c2ccccc12 | 50 nM | – |
| O=C(O)Cc1nn(Cc2nc3cc(C(F)(F)F)ccc3o2)c(=O)c2ccccc12 | 31 nM | inhibition in vivo at 10 mg/kg (Rattus norvegicus [2]): 32% |
| O=C(O)Cc1nn(CC(=S)Nc2cc(C(F)(F)F)ccc2Br)c(=O)c2ccccc12 | 200 nM | – |

Second part, led by results:

| IC50 [1] | Compound | other results |
| --- | --- | --- |
| 240 nM | O=C(O)Cc1nn(Cc2nc(-c3c(F)cccc3Cl)no2)c(=O)c2ccccc12 | – |
| 460 nM | O=C(O)Cc1nn(Cc2csc(-c3ccccc3F)n2)c(=O)c2ccccc12 | – |
| 2200 nM | O=C(O)Cc1nn(Cc2nc(-c3ccccc3)ns2)c(=O)c2ccccc12 | – |
| 470 nM | COc1ccccc1-c1noc(Cn2nc(CC(=O)O)c3ccccc3c2=O)n1 | inhibition (Rattus norvegicus [3]): inactive |
| 89 nM | O=C(O)Cc1nn(Cc2nc3ccccc3o2)c(=O)c2ccccc12 | – |
| 720 nM | O=C(O)Cc1nn(Cc2snc3ccccc23)c(=O)c2ccccc12 | – |
| 10000 nM | O=C(O)Cc1nn(Cc2csnc2-c2ccccc2)c(=O)c2ccccc12 | – |
| 160 nM | O=C(O)Cc1nn(Cc2nc(-c3ccccc3)no2)c(=O)c2ccccc12 | – |
| 19 nM | O=C(O)Cc1nn(Cc2nc(-c3cccc(F)c3F)no2)c(=O)c2ccccc12 | inhibition in vivo at 25 mg/kg (Rattus norvegicus [4]): 89% |
| 23 nM | O=C(O)Cc1nn(Cc2nc(-c3ccccc3Cl)no2)c(=O)c2ccccc12 | inhibition (Rattus norvegicus [5]): inactive; inhibition in vivo at 25 mg/kg (Rattus norvegicus [4]): 75% |
| 630 nM | O=C(O)Cc1nn(Cc2nc(-c3ccc(F)cc3F)no2)c(=O)c2ccccc12 | inhibition in vivo at 25 mg/kg (Rattus norvegicus [4]): 46% |
| 3200 nM | O=C(O)Cc1nn(Cc2nc(-c3ccccc3)co2)c(=O)c2ccccc12 | – |
| 670 nM | O=C(O)Cc1nn(Cc2cc(-c3ccccc3)ns2)c(=O)c2ccccc12 | – |
| < 10 nM | O=C(O)Cc1nn(Cc2nc(-c3ccccc3F)no2)c(=O)c2ccccc12 | inhibition in vivo at 25 mg/kg (Rattus norvegicus [4]): 69% |
| 3100 nM | O=C(O)Cc1nn(Cc2nnc(-c3ccccc3)o2)c(=O)c2ccccc12 | – |
| 470 nM | O=C(O)Cc1nn(Cc2noc(-c3ccccc3C(F)(F)F)n2)c(=O)c2ccccc12 | – |

| IC50 [1] | Compound | other results |
| --- | --- | --- |
| 120 nM | O=C(O)Cc1nn(Cc2cc3ccccc3s2)c(=O)c2ccccc12 | inhibition in vivo at 100 mg/kg (Rattus norvegicus [6]): 77% |
| 250 nM | O=C(O)Cc1nn(Cc2cc3cc(Cl)ccc3s2)c(=O)c2ccccc12 | – |
| 28 nM | O=C(O)Cc1nn(Cc2noc(-c3ccccc3Cl)n2)c(=O)c2ccccc12 | – |
| 220 nM | O=C(O)Cc1nn(Cc2nc(-c3ccccc3C(F)(F)F)no2)c(=O)c2ccccc12 | inhibition in vivo at 25 mg/kg (Rattus norvegicus [4]): 60% |
| 3000 nM | O=C(O)Cc1nn(Cc2nc3cc4ccccc4cc3o2)c(=O)c2ccccc12 | – |
| 6.5 nM | O=C(O)Cc1nn(Cc2nc(-c3ccccc3Br)no2)c(=O)c2ccccc12 | inhibition in vivo at 10 mg/kg (Rattus norvegicus [2]): 27% |
| 1100 nM | O=C(O)Cc1nn(Cc2nc(-c3ccccc3Cl)ns2)c(=O)c2ccccc12 | – |
| 4200 nM | Cn1c(Cn2nc(CC(=O)O)c3ccccc3c2=O)nc2ccccc21 | – |
| 64 nM | Cc1ccccc1-c1noc(Cn2nc(CC(=O)O)c3ccccc3c2=O)n1 | inhibition (Rattus norvegicus [5]): inactive |
| 870 nM | O=C(O)Cc1nn(Cc2cc3ccccc3[nH]2)c(=O)c2ccccc12 | – |
| 660 nM | O=C(O)Cc1nn(Cc2ncc(-c3ccccc3)o2)c(=O)c2ccccc12 | – |
| 34 nM | O=C(O)Cc1nn(Cc2nc(-c3ccccc3)cs2)c(=O)c2ccccc12 | – |
| 59000 nM | O=C(O)Cc1nn(Cc2ccc3ccccc3n2)c(=O)c2ccccc12 | – |
| 8200 nM | O=C(O)Cc1nn(Cc2csc(-c3ccccc3)n2)c(=O)c2ccccc12 | – |
| 150 nM | O=C(O)Cc1nn(Cc2cc3cc(F)ccc3s2)c(=O)c2ccccc12 | inhibition in vivo at 25 mg/kg (Rattus norvegicus [4]): 49% |
